Results from ChEMBL document CHEMBL4689842, “EUbOPEN Chemogenomics Library wave 1” (2021).

What was measured:
Assay type in all cases: toxicity, cell-based
Fibroblast = assay: Incucyte cell viability with human fibroblast; settings: 10 µM, compound concentration 10 uM; note: filed as whole numbers so only -1 and 0 and 1 occur
U2OS [1] = assay: Incucyte cell viability with U2OS; settings: human, 10 µM, compound concentration 10 uM; note: filed as whole numbers so only -1 and 0 and 1 occur
U2OS [2] = assay: Multiplex assay against U2OS; settings: human
Method in brief: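 At seeding, live cells were stained with Hoechst33342, BioTracker Green Microtubule Cytoskeleton Dye, MitoTracker Red and Annexin V Alexa Fluor 680. After compound addition they were imaged on a CQ1 microscope at 37°C and 5% CO2, and CellPathfinder machine-learning gating sorted them into Hoechst high-intensity objects or normal cells, with normal cells further split into healthy, pyknosed or fragmented nuclei and pyknosed cells into mitotic or apoptotic. Tubulin, mitochondrial-mass and membrane-permeability phenotypes are given as per cents of cells with healthy nuclei.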

HEK-293T = assay: Incucyte cell viability with HEK293T; settings: human, 10 µM, compound concentration 10 uM; note: filed as whole numbers so only -1 and 0 and 1 occur
[3] = 0 h, replicate number 1, timepoint 0 hours
[4] = 6 h, replicate number 2, timepoint 6 hours
[5] = 12 h, replicate number 1, timepoint 12 hours
[6] = 18 h, replicate number 1, timepoint 18 hours
[7] = 24 h, replicate number 1, timepoint 24 hours
[8] = 6 h, replicate number 1, timepoint 6 hours
[9] = 12 h, 1 µM, compound concentration 1 uM, replicate 1
[10] = 12 h, 1 µM, compound concentration 1 uM, replicate 2
[11] = 12 h, 10 µM, compound concentration 10 uM, replicate 1
[12] = 12 h, 10 µM, compound concentration 10 uM, replicate 2
[13] = 24 h, 1 µM, compound concentration 1 uM, replicate 1
[14] = 24 h, 1 µM, compound concentration 1 uM, replicate 2
[15] = 24 h, 10 µM, compound concentration 10 uM, replicate 1
[16] = 24 h, 10 µM, compound concentration 10 uM, replicate 2

CNC(=O)c1cc(Oc2ccc(NC(=O)Nc3cc(C(C)(C)C)nn3-c3ccc4ncccc4c3)c(F)c2)ccn1 [REBASTINIB]
Growth Rate (Fibroblast; [3]): 0
Growth Rate (Fibroblast; [4]): 1
Growth Rate (Fibroblast; [5]): 0
Growth Rate (Fibroblast; [6]): 0
Growth Rate (Fibroblast; [7]): 0
Growth Rate (U2OS [1]; [3]): 1
Growth Rate (U2OS [1]; [8]): 0
Growth Rate (U2OS [1]; [4]): 1
Growth Rate (U2OS [1]; [5]): 0
Growth Rate (U2OS [1]; [6]): 0
Growth Rate (U2OS [1]; [7]): 0
Population Apoptotic (%) (U2OS [2]; [9]): 46%
Population Fragmented Nuclei (%) (U2OS [2]; [9]): 3%
Population Healthy Nuclei (%) (U2OS [2]; [9]): 88%
Population Hoechst High Intensity Objects (%) (U2OS [2]; [9]): 3%
Population Membrane Permeable-Phenotype (%) (U2OS [2]; [9]): 16%
Population Mitochondria Different-Phenotype (%) (U2OS [2]; [9]): 15%
Population Mitotic Cells (%) (U2OS [2]; [9]): 53%
Population Normal (%) (U2OS [2]; [9]): 96%
Population Pyknosed Nuclei (%) (U2OS [2]; [9]): 7%
Population Tubulin-Different-Phenotype (%) (U2OS [2]; [9]): 13%
Total Cell Count (U2OS [2]; [9]): 164
Population Apoptotic (%) (U2OS [2]; [10]): 0%
Population Fragmented Nuclei (%) (U2OS [2]; [10]): 10%
Population Healthy Nuclei (%) (U2OS [2]; [10]): 87%
Population Hoechst High Intensity Objects (%) (U2OS [2]; [10]): 7%
Population Membrane Permeable-Phenotype (%) (U2OS [2]; [10]): 17%
Population Mitochondria Different-Phenotype (%) (U2OS [2]; [10]): 31%
Population Mitotic Cells (%) (U2OS [2]; [10]): 100%
Population Normal (%) (U2OS [2]; [10]): 92%
Population Pyknosed Nuclei (%) (U2OS [2]; [10]): 1%
Population Tubulin-Different-Phenotype (%) (U2OS [2]; [10]): 35%
Total Cell Count (U2OS [2]; [10]): 113
Population Apoptotic (%) (U2OS [2]; [11]): 50%
Population Fragmented Nuclei (%) (U2OS [2]; [11]): 16%
Population Healthy Nuclei (%) (U2OS [2]; [11]): 63%
Population Hoechst High Intensity Objects (%) (U2OS [2]; [11]): 6%
Population Membrane Permeable-Phenotype (%) (U2OS [2]; [11]): 30%
Population Mitochondria Different-Phenotype (%) (U2OS [2]; [11]): 54%
Population Mitotic Cells (%) (U2OS [2]; [11]): 50%
Population Normal (%) (U2OS [2]; [11]): 93%
Population Pyknosed Nuclei (%) (U2OS [2]; [11]): 20%
Population Tubulin-Different-Phenotype (%) (U2OS [2]; [11]): 96%
Total Cell Count (U2OS [2]; [11]): 196
Population Apoptotic (%) (U2OS [2]; [12]): 46%
Population Fragmented Nuclei (%) (U2OS [2]; [12]): 8%
Population Healthy Nuclei (%) (U2OS [2]; [12]): 72%
Population Hoechst High Intensity Objects (%) (U2OS [2]; [12]): 11%
Population Membrane Permeable-Phenotype (%) (U2OS [2]; [12]): 18%
Population Mitochondria Different-Phenotype (%) (U2OS [2]; [12]): 52%
Population Mitotic Cells (%) (U2OS [2]; [12]): 53%
Population Normal (%) (U2OS [2]; [12]): 88%
Population Pyknosed Nuclei (%) (U2OS [2]; [12]): 18%
Population Tubulin-Different-Phenotype (%) (U2OS [2]; [12]): 98%
Total Cell Count (U2OS [2]; [12]): 111
Population Apoptotic (%) (U2OS [2]; [13]): 25%
Population Fragmented Nuclei (%) (U2OS [2]; [13]): 6%
Population Healthy Nuclei (%) (U2OS [2]; [13]): 84%
Population Hoechst High Intensity Objects (%) (U2OS [2]; [13]): 2%
Population Membrane Permeable-Phenotype (%) (U2OS [2]; [13]): 12%
Population Mitochondria Different-Phenotype (%) (U2OS [2]; [13]): 28%
Population Mitotic Cells (%) (U2OS [2]; [13]): 75%
Population Normal (%) (U2OS [2]; [13]): 97%
Population Pyknosed Nuclei (%) (U2OS [2]; [13]): 9%
Population Tubulin-Different-Phenotype (%) (U2OS [2]; [13]): 13%
Total Cell Count (U2OS [2]; [13]): 218
Population Apoptotic (%) (U2OS [2]; [14]): 44%
Population Fragmented Nuclei (%) (U2OS [2]; [14]): 13%
Population Healthy Nuclei (%) (U2OS [2]; [14]): 79%
Population Hoechst High Intensity Objects (%) (U2OS [2]; [14]): 13%
Population Membrane Permeable-Phenotype (%) (U2OS [2]; [14]): 14%
Population Mitochondria Different-Phenotype (%) (U2OS [2]; [14]): 26%
Population Mitotic Cells (%) (U2OS [2]; [14]): 55%
Population Normal (%) (U2OS [2]; [14]): 86%
Population Pyknosed Nuclei (%) (U2OS [2]; [14]): 7%
Population Tubulin-Different-Phenotype (%) (U2OS [2]; [14]): 35%
Total Cell Count (U2OS [2]; [14]): 126
Population Apoptotic (%) (U2OS [2]; [15]): 75%
Population Fragmented Nuclei (%) (U2OS [2]; [15]): 17%
Population Healthy Nuclei (%) (U2OS [2]; [15]): 50%
Population Hoechst High Intensity Objects (%) (U2OS [2]; [15]): 18%
Population Membrane Permeable-Phenotype (%) (U2OS [2]; [15]): 33%
Population Mitochondria Different-Phenotype (%) (U2OS [2]; [15]): 91%
Population Mitotic Cells (%) (U2OS [2]; [15]): 24%
Population Normal (%) (U2OS [2]; [15]): 81%
Population Pyknosed Nuclei (%) (U2OS [2]; [15]): 31%
Population Tubulin-Different-Phenotype (%) (U2OS [2]; [15]): 94%
Total Cell Count (U2OS [2]; [15]): 227
Population Apoptotic (%) (U2OS [2]; [16]): 64%
Population Fragmented Nuclei (%) (U2OS [2]; [16]): 15%
Population Healthy Nuclei (%) (U2OS [2]; [16]): 59%
Population Hoechst High Intensity Objects (%) (U2OS [2]; [16]): 17%
Population Membrane Permeable-Phenotype (%) (U2OS [2]; [16]): 30%
Population Mitochondria Different-Phenotype (%) (U2OS [2]; [16]): 87%
Population Mitotic Cells (%) (U2OS [2]; [16]): 35%
Population Normal (%) (U2OS [2]; [16]): 82%
Population Pyknosed Nuclei (%) (U2OS [2]; [16]): 25%
Population Tubulin-Different-Phenotype (%) (U2OS [2]; [16]): 97%
Total Cell Count (U2OS [2]; [16]): 141
Growth Rate (HEK-293T; 0 h, replicate number 2, timepoint 0 hours): 0
Growth Rate (HEK-293T; [8]): 0
Growth Rate (HEK-293T; [5]): 0
Growth Rate (HEK-293T; [6]): 0
Growth Rate (HEK-293T; [7]): 0
